Test [1] in a line: Cytotoxicity against human lymphocytes by colorimetric method. The conditions noted are these: Lymphocyte. It counts as cell-based.
The test system of a further test is SF-295. As to the kind of experiment: Cytotoxicity against human SF295 cells by colorimetric method. It counts as functional, cell-based.
The test system of a further test is PC-3. As to the kind of experiment: Cytotoxicity against human PC3 cells by colorimetric method. The format is functional, cell-based.
For the next test, the system named is HL-60. In words: Cytotoxicity against human HL60 cells by colorimetric method. The format is functional, cell-based.
Test [2] is described as follows: Cytotoxicity against human HCT8 cells by colorimetric method. The following applies: HCT-8. It counts as functional, cell-based.
The test system of the next test is MDA-MB-435. As to the kind of experiment: Cytotoxicity against human MDA-MB-435 cells by colorimetric method. It counts as functional, cell-based.
The test system of the next test is Leishmania donovani. As to the kind of experiment: Antileishmanial activity against Leishmania donovani by AlamarBlue assay. It counts as functional, organism-based. The essentials:
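Microplate Alamar Blue (MABA) growth-inhibition assay on *L. donovani*, with amphotericin B and pentamidine as reference drugs.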
A general note: Resazurin is reduced to fluorescent resorufin, in cell work by metabolically active cells.

For a further test, the system named is Leishmania major. As to the kind of experiment: Antileishmanial activity against Leishmania major by AlamarBlue assay. The conditions noted are these: read-out: LD50 (the source's name). It counts as functional.

As usually defined, the IC50 is the concentration that gives 50% inhibition. Low values mean inhibition by little substance, high ones a need for much substance. As for `COc1cc2oc(C)cc(=O)c2c(O)c1C`, the IC50 (in test [1]; in the test with SF-295; in the test with PC-3; in the test with HL-60; in test [2]; in the test on MDA-MB-435) was more than 113 µM throughout. In addition, the IC50 with Leishmania donovani was more than 181 µM. The LC50 in the test with Leishmania major amounted to 39.9 µM.

As for `CC(=O)O[C@H]1C2=COC(C)=CC2=C(C=O)C(=O)[C@]1(C)OC(C)=O`, the 50% inhibitory concentration (IC50) is more than 78 µM in test [1]; 26.3 µM in the test with SF-295; 22.1 µM with HL-60; 13.9 µM in test [2]; 26.9 µM with MDA-MB-435; 59.3 µM in the test with Leishmania donovani. Further, the LC50 with Leishmania major was 19.8 µM.

As for `COc1cc2oc(CO)cc(=O)c2c(O)c1C`, the half-inhibitory concentration (IC50) (in test [1]; with SF-295; in the test with PC-3; in the test on HL-60; in test [2]; in the test with MDA-MB-435) was more than 105 µM each time.

Take `CC1=CC2=C(CC3=C4C=C(C)OC=C4[C@H](O)[C@@](C)(O)C3=O)C(=O)[C@](C)(O)[C@@H](O)C2=CO1`: the IC50 in test [1] is more than 58 µM; in the test on SF-295, more than 58 µM; in the test with PC-3 it was 10 µM; in the test with HL-60 it was more than 58 µM; in test [2], more than 58 µM; in the test on MDA-MB-435, more than 58 µM. This compound also yielded an IC50 in the test on Leishmania donovani of more than 93.4 µM. Besides, in the test on Leishmania major, the LC50 is 28.5 µM.

With `CC1=CC2=C(C=O)C(=O)[C@](C)(O)[C@@H](O)C2=CO1`, the IC50 in test [1] is more than 113 µM; in the test on SF-295, 28 µM; with HL-60, 38.8 µM; in test [2], 12.9 µM; with MDA-MB-435 it was 34.3 µM; in the test with Leishmania donovani it was 80.5 µM. Also, the LC50 in the test with Leishmania major was 20.5 µM.

On to `CC1=CC2=C(Cc3c(O)c(C)c4c(c3O)C(=O)OC(C)C4)C(=O)[C@](C)(O)[C@@H](O)C2=CO1` (stereo partly drawn), for which the IC50 was more than 58 µM in test [1]; more than 58 µM in the test with SF-295; 7.1 µM in the test on PC-3; more than 58 µM in the test on HL-60; more than 58 µM in test [2]; more than 58 µM with MDA-MB-435. For the same compound, the LC50 in the test with Leishmania major is 21.7 µM.

Take `C[C@@H]1[C@H](O)[C@@H](C)/C=C/C=C/C=C/C=C/C=C/C=C/C=C/[C@H](O[C@@H]2O[C@H](C)[C@@H](O)[C@H](N)[C@@H]2O)C[C@@H]2O[C@](O)(C[C@@H](O)C[C@@H](O)[C@H](O)CC[C@@H](O)C[C@@H](O)CC(=O)O[C@H]1C)C[C@H](O)[C@H]2C(=O)O` [AMPHOTERICIN B]: inhibition in the test on Leishmania donovani was half-maximal at 0.14 µM (IC50).

`COc1cccc2c1C(=O)c1c(O)c3c(c(O)c1C2=O)C[C@@](O)(C(=O)CO)C[C@@H]3O[C@H]1C[C@H](N)[C@H](O)[C@H](C)O1` [DOXORUBICIN]: the 50% inhibitory concentration (IC50) is 0.7 µM in test [1], 0.7 µM in the test with SF-295, 0.41 µM in the test with PC-3 and 1.51 µM with MDA-MB-435.

As to `CC(=O)O[C@H]1C2=COC(C)=CC2=C(CC2=C3C=C(C)OC=C3[C@H](OC(C)=O)[C@@](C)(OC(C)=O)C2=O)C(=O)[C@]1(C)OC(C)=O`, the 50% inhibitory concentration (IC50) was more than 42 µM in test [1]; more than 42 µM in the test on SF-295; 33.3 µM in the test with PC-3; more than 42 µM in the test on HL-60; more than 42 µM in test [2]; more than 42 µM in the test on MDA-MB-435.

Regarding `CN[C@@H]1[C@@H](O)[C@@H](O[C@@H]2[C@@H](O)[C@H](O[C@H]3O[C@H]([C@@H](C)O)[C@@H](O)[C@H](O)[C@H]3N)[C@@H](N)C[C@H]2N)OC[C@]1(C)O` [GENETICIN], in the test on Leishmania major, the LC50 was found to be 3.43 µM.

Regarding `COc1cc2oc(C)cc(=O)c2c(O)c1OC` [STELLATIN], the half-inhibitory concentration (IC50) in test [1] was more than 105 µM; in the test with SF-295 it was more than 105 µM; in the test with PC-3, 20.5 µM; in the test with HL-60, more than 105 µM; in test [2], more than 105 µM; in the test with MDA-MB-435 it was more than 105 µM. Besides, in the test with Leishmania donovani, the 50% inhibitory concentration (IC50) is more than 169 µM. In addition, the LC50 with Leishmania major is 34.5 µM.

Values taken from ChEMBL document CHEMBL3102817, “Mycoleptones A-C and polyketides from the endophyte Mycoleptodiscus indicus” (J Nat Prod, 2014).
